Calls of active or inactive are those of the source. The calls are words filed in the database; no cut-off is given here.
Experiments:
SK-BR-3 = assay: Induction of autophagy in human SK-BR-3 cells assessed as autophagic vacuoles by microscopic analysis; format: functional, cell-based
In short: (§1)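 Cells of each line treated with compound and examined by light microscopy for autophagic vacuoles, compared with control cells.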

MCF7 [1] = assay: Induction of autophagy in human MCF7 cells assessed as increase in beclin-1 level at 0.4 to 0.8 uM by Western blotting analysis; format: functional, cell-based; settings: dose 0.4-0.8 µM
In short: (§2)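 Cells seeded at 5 × 10^5 per 100 mm dish and allowed to attach overnight. Treated with compound or DMSO for 72 h (HGF 100 ng/mL added for MDA-MB-231). Lysed in RIPA buffer with protease inhibitors. 30 μg protein run on SDS-PAGE, transferred to PVDF, blocked in 5% BSA/TBST. Primary antibodies overnight at 4 °C, HRP secondary antibodies, chemiluminescent detection.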

[2] = Toxicity in athymic nude mouse xenografted with human MDA-MB-231/GFP cells at 10 mg/kg, ip measured after 34 days post inoculation; settings: in vivo, 816 h
[3] = biological target: Serine/threonine-protein kinase mTOR (Homo sapiens) (UniProt P42345); assay: Inhibition of mTOR in human MDA-MB-231 cells assessed as reduction in p-S6K level at 0.25 to 0.5 uM by Western blot analysis; format: cell-based; settings: dose 0.25-0.5 µM; in short: as §2
MDA-MB-231 [4] = assay: Antitumor activity against human MDA-MB-231/GFP cells xenografted in athymic nude mouse assessed as reduction in mean tumor volume at 10 mg/kg, ip measured after 34 days post inoculation (reference value: 1835 +/- 251 mm3); settings: time 34 day
MCF7 [5] = assay: Inhibition of colony formation in human MCF7 cells assessed as reduction in colony diameter at 0.2 uM incubated for 8 days by inverted phase contrast microscopic analysis (reference value: 50 micrometer); format: functional; settings: time 8 day
In short: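 Soft agar assay: 5 × 10^3 MCF-7 cells per well in a cell/agar matrix layered over a base agar layer. Overlaid with 10% serum medium containing 0.2 or 0.6 μM compound, or DMSO. Colonies photographed under inverted phase-contrast microscopy after 8 days. Matrix then solubilized, MTT added (4 h, 37 °C), detergent added, A570 read. Growth normalized to DMSO.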

T47D = assay: Antiproliferative activity against human T47D cells incubated for 72 hrs by MTT assay; format: functional, cell-based
In short: (§3)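 Cells seeded at 5 × 10^3/well and allowed to attach overnight, then washed with PBS. Compound diluted from 10 mM DMSO stock into medium (100 ng/mL HGF added for c-Met-expressing cells), in triplicate, 72 h at 37 °C. MTT added for 4 h, formazan dissolved in DMSO, absorbance read at 570 nm. Cell numbers taken from a standard curve; IC50 calculated.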

MCF7 [6] = assay: Antitumor activity against human MCF7 cells xenografted in athymic nude mouse assessed as inhibition of tumor growth at 10 mg/kg, ip administered for 3 weeks; parameters: scale not given: the % may be the effect or the level left
MDA-MB-231 [7] = assay: Antimigratory activity in human MDA-MB-231 cells assessed as inhibition of cell migration after 23 hrs by scratch wound healing assay; format: functional, cell-based
In short: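 Cells seeded at 1 × 10^5/well and grown to a confluent monolayer, then scratched with a 200 μL pipet tip. Held 5 h in serum-free medium, then given medium with HGF (100 ng/mL) plus compound or DMSO. Norstictic acid (15 μM) was the positive control. Wound width photographed at 0 h and followed up to 24 h; cells MeOH-fixed. Percent migration from wound thickness versus DMSO wells; IC50 calculated.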

MCF7 [8] = assay: Induction of autophagy in human MCF7 cells assessed as increase in LC3 level at 0.4 to 0.8 uM by Western blotting analysis; format: functional, cell-based; settings: dose 0.4-0.8 µM; in short: as §2
[9] = biological target: Serine/threonine-protein kinase mTOR (Homo sapiens) (UniProt P42345); assay: Inhibition of mTOR in human […] cells assessed as reduction in p-S6K level at 0.25 to 0.5 uM by Western blot analysis; format: cell-based; settings: MCF7, dose 0.25-0.5 µM; in short: as §2
[10] = Toxicity in athymic nude mouse xenografted with human MCF7 cells assessed as reduction in body weight at 10 mg/kg, ip measured after 75 days post inoculation; settings: in vivo, 1800 h
MDA-MB-468 [11] = assay: Antiproliferative activity against human MDA-MB-468 cells incubated for 72 hrs by MTT assay; format: functional, cell-based; settings: MDA-MB-468, 72 h; in short: as §3
[12] = Toxicity in athymic nude mouse xenografted with human MCF7 cells at 10 mg/kg, ip measured after 75 days post inoculation; settings: in vivo, 1800 h
MDA-MB-231 [13] = assay: Induction of autophagy in human MDA-MB-231 cells assessed as increase in LC3 level at 0.4 to 0.8 uM by Western blotting analysis; format: functional, cell-based; settings: dose 0.4-0.8 µM; in short: as §2
[14] = biological target: Serine/threonine-protein kinase mTOR (Homo sapiens) (UniProt P42345); assay: In vivo inhibition of mTOR in human MCF7 cells xenografted in athymic nude mouse assessed as downregulation of phosphorylated S6K level at 10 mg/kg, ip
[15] = biological target: Serine/threonine-protein kinase mTOR (Homo sapiens) (UniProt P42345); assay: In vivo inhibition of mTOR in human MDA-MB-231/GFP cells xenografted in athymic nude mouse assessed as downregulation of phosphorylated 4E-BP1 level at 10 mg/kg, ip
[16] = Toxicity in athymic nude mouse xenografted with human MDA-MB-231/GFP cells assessed as reduction in body weight at 10 mg/kg, ip measured after 34 days post inoculation; settings: in vivo, 816 h
BT-474 = assay: Induction of autophagy in human BT-474 cells assessed as autophagic vacuoles by microscopic analysis; format: functional, cell-based; in short: as §1
mTORC2 (Homo sapiens) = mTORC2 (Homo sapiens) (UniProt P42345+Q6R327+Q9BVC4+Q9BPZ7); assay: Inhibition of mTORC2 in human MCF7 cells assessed as reduction in Akt phosphorylation at Ser473 residue at 0.25 to 0.5 uM by Western blot analysis; format: cell-based; settings: dose 0.25-0.5 µM; in short: as §2
MCF7 [17] = assay: Antitumor activity against human MCF7 cells xenografted in athymic nude mouse assessed as reduction in mean tumor volume at 10 mg/kg, ip measured after 75 days post inoculation (reference value: 1093 +/- 185 mm3); settings: time 75 day
MDA-MB-231 [18] = assay: Antitumor activity against human MDA-MB-231/GFP cells xenografted in athymic nude mouse assessed as inhibition of tumor growth at 10 mg/kg, ip administered for 3 weeks; parameters: scale not given: the % may be the effect or the level left
MDA-MB-231 [19] = assay: Induction of autophagy in human MDA-MB-231 cells assessed as increase in beclin-1 level at 0.4 to 0.8 uM by Western blotting analysis; format: functional, cell-based; settings: dose 0.4-0.8 µM; in short: as §2
MDA-MB-468 [20] = assay: Induction of autophagy in human MDA-MB-468 cells assessed as autophagic vacuoles by microscopic analysis; format: functional, cell-based; in short: as §1
MDA-MB-231 [21] = assay: Induction of autophagy in human MDA-MB-231 cells assessed as autophagic vacuoles by microscopic analysis; format: functional, cell-based; in short: as §1

Structure (SMILES): CC(=O)C1=C(O)C=C2Oc3c(C(=O)/C=C/c4ccc(OC(F)(F)F)cc4)c(O)c(C)c(O)c3[C@]2(C)C1=O
- Activity (SK-BR-3): Active
- Activity (MCF7 [1]): Active
- Activity [2]: Non-Toxic
- inhibition [3]: Active
- Activity (MDA-MB-231 [4]): 692 mm3
- Activity (MCF7 [5]): 370 um
- IC50 (T47D): 330 nM
- Activity (MCF7 [6]): 64.8%
- Activity (MDA-MB-231 [7]): Dose-Dependent Effect
- IC50 (MDA-MB-231 [7]; MDA-MB-231, 23 h): 510 nM
- Activity (MCF7 [8]): Active
- inhibition [9]: Active
- Activity [10]: Non-Toxic
- IC50 (MDA-MB-468 [11]): 350 nM
- Activity [12]: Non-Toxic
- Activity (MDA-MB-231 [13]): Active
- inhibition [14]: Active
- inhibition [15]: Active
- Activity [16]: Non-Toxic
- Activity (BT-474): Active
- inhibition (mTORC2 (Homo sapiens)): Active
- Activity (MCF7 [17]): 385 mm3
- Activity (MDA-MB-231 [18]): 62.3%
- Activity (MDA-MB-231 [19]): Active
- Activity (MDA-MB-468 [20]): Active
- Activity (MDA-MB-231 [21]): Active

Source: ChEMBL document CHEMBL5252537, “Usnic Acid Benzylidene Analogues as Potent Mechanistic Target of Rapamycin Inhibitors for the Control of Breast Malignancies” (J Nat Prod, 2017)
